Measured values taken from ChEMBL document CHEMBL1124128, “Angiotensin-converting enzyme inhibitors. Mercaptan, carboxyalkyl dipeptide, and phosphinic acid inhibitors incorporating 4-substituted prolines” (J Med Chem, 1988).
Several values for one entry are separate records, joined by “and”; a condition that tells them apart may be missing. Equal values may be shown once.

Key:
[1] = target: T1, Angiotensin-converting enzyme (Rattus norvegicus, UniProt P47820); assay: In vitro inhibitory activity against angiotensin I converting enzyme of rats.; details: read-out: I50
T1 sequence (P47820 whole entry): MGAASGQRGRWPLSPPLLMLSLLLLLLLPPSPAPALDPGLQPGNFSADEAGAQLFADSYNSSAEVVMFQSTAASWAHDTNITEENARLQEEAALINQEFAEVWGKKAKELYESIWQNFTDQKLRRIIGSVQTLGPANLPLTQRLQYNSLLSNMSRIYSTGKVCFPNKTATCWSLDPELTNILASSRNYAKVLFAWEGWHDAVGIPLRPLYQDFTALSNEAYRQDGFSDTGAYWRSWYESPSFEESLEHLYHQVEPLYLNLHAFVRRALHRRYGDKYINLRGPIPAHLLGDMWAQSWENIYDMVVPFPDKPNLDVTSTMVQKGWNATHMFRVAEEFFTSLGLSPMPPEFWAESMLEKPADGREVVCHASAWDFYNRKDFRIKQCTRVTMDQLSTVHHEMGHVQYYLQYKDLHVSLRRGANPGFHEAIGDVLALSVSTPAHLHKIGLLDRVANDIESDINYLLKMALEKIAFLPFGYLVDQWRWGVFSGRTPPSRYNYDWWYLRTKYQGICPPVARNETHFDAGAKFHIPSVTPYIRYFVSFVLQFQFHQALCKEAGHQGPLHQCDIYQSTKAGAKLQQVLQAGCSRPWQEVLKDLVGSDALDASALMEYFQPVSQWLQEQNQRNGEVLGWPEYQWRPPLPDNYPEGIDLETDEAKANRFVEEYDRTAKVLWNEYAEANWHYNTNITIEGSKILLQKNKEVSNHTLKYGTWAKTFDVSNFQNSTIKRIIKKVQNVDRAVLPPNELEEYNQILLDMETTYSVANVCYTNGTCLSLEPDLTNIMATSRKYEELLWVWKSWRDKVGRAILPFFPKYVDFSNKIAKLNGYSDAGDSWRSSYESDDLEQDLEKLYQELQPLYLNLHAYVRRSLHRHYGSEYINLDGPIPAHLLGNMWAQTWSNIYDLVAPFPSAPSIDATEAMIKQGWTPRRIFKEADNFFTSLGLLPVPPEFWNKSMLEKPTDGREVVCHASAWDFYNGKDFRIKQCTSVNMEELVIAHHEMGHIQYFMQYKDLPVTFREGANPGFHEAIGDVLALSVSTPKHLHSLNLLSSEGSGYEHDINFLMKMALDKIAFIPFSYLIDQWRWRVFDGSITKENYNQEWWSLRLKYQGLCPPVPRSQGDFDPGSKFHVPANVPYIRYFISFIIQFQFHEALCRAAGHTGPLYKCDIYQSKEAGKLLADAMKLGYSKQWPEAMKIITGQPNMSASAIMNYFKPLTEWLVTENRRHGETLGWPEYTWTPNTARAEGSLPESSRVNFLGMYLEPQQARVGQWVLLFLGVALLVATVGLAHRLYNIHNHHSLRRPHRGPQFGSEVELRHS

[2] = target: T2, Angiotensin-converting enzyme (Rattus norvegicus) (UniProt P47820); assay: In vitro inhibition of rat Angiotensin I converting enzyme
T2 sequence (whole entry): T1 sequence (P47820 whole entry)

Rattus norvegicus [3] = assay: % Inhibition of angiotensin-I induced pressor response in normotensive rats after intravenous dosing of 0.015 umol/kg; assay type: functional
How it was run: (§1)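 Male Sprague–Dawley rats (225–275 g) fitted with indwelling abdominal aorta and vena cava catheters, recovered at least 2 weeks, then tested conscious and unrestrained. Aortic pressure was recorded directly. Pressor responses to AI (310 ng/kg iv) and AII (100 ng/kg iv) were taken before dosing. Compound was given iv in water or 5% NaHCO3, and responses were followed up to 70 min. Maximum % inhibition is the mean of four animals per dose.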

Rattus norvegicus [4] = assay: % Inhibition of angiotensin-I induced pressor response in normotensive rats after intravenous dosing of 0.05 umol/kg; assay type: functional; how it was run: as §1
Rattus norvegicus [5] = assay: % Inhibition of angiotensin-I induced pressor response in normotensive rats after intravenous dosing of 0.15 umol/kg; assay type: functional
How it was run: (§2)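 Conscious, unrestrained male Sprague–Dawley rats (225–275 g) with indwelling aortic and vena caval catheters, allowed at least 2 weeks of recovery. Aortic pressure recorded directly. Baseline pressor responses to AI (310 ng/kg iv) and AII (100 ng/kg iv) were taken first. Compound was given iv in 0.1 mL water or 5% NaHCO3, and responses were followed for up to 70 min. Maximum % inhibition is the mean of four animals per dose.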

Rattus norvegicus [6] = assay: % Inhibition of angiotensin-I induced pressor response in normotensive rats after intravenous dosing of 0.5 umol/kg; assay type: functional; how it was run: as §2
Rattus norvegicus [7] = assay: % Inhibition of angiotensin-I induced pressor response in normotensive rats after peroral dosing of 5 umol/kg; assay type: functional; details: po
How it was run: (§3)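 Conscious, unrestrained catheterized male Sprague–Dawley rats (225–275 g) had direct aortic pressure recording. Baseline pressor responses were taken to AI (310 ng/kg iv) and AII (100 ng/kg iv). Compound was given orally in water, 5% NaHCO3 or 1% agar suspension. AI and AII responses were then tracked up to 280 min. Maximum % inhibition is the mean response of four animals per dose.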

Rattus norvegicus [8] = assay: % Inhibition of angiotensin-I induced pressor response in normotensive rats after peroral dosing of 50 umol/kg; assay type: functional; details: po; how it was run: as §3
Rattus norvegicus [9] = assay: % Inhibition of angiotensin-I induced pressor response in normotensive rats after peroral dosing of 15 umol/kg; assay type: functional; details: po; how it was run: as §3
[10] = target: T2, Angiotensin-converting enzyme (Rattus norvegicus); assay: Evaluated for inhibition of Angiotensin I converting enzyme in rat; assay type: functional; details: concentration not given here
Rattus norvegicus [11] = assay: % Inhibition of angiotensin-I induced pressor response in normotensive rats after intravenous dosing of 1.5 umol/kg; assay type: functional; how it was run: as §2
Rattus norvegicus [12] = assay: % Inhibition of angiotensin-I induced pressor response in normotensive rats after intravenous dosing of 5 umol/kg; assay type: functional; how it was run: as §2
Rattus norvegicus [13] = assay: % Inhibition of angiotensin-I induced pressor response in normotensive rats after peroral dosing of 0.5 umol/kg; assay type: functional; details: po; how it was run: as §3
Rattus norvegicus [14] = assay: % Inhibition of angiotensin-I induced pressor response in normotensive rats after peroral dosing of 1.5 umol/kg; assay type: functional; details: po; how it was run: as §3

| IC50 [1] [nM] | SMILES | inhibition in vivo at 0.015 µmol/kg (Rattus norvegicus [3]) [%] | inhibition in vivo at 0.05 µmol/kg (Rattus norvegicus [4]) [%] | inhibition in vivo at 0.15 µmol/kg (Rattus norvegicus [5]) [%] | other results |
| --- | --- | --- | --- | --- | --- |
| 6.5 | C[C@H](CS)C(=O)N1CC2(C[C@H]1C(=O)O)SCCS2 |  |  |  |  |
|  | CS[C@@H]1C[C@@H](C(=O)O)N(C(=O)CP(=O)(O)CCCCc2ccccc2)C1 | 7 | 44 | 27 | T50 [2]: 29 nM; inhibition in vivo at 0.5 µmol/kg (Rattus norvegicus [6]): 79% |
|  | O=C(O)[C@@H]1CC2(CN1C(=O)CP(=O)(O)CCCCc1ccccc1)SCCS2 | 20 | 47 | 80 | T50 [2]: 4 nM and 2 nM; inhibition in vivo at 0.5 µmol/kg (Rattus norvegicus [6]): 90%; inhibition in vivo at 5 µmol/kg (Rattus norvegicus [7]): 28%; inhibition in vivo at 50 µmol/kg (Rattus norvegicus [8]): 94%; inhibition in vivo at 15 µmol/kg (Rattus norvegicus [9]): 74% |
|  | C[C@H](N[C@@H](CCc1ccccc1)C(=O)O)C(=O)N1CCC[C@H]1C(=O)O [ENALAPRILAT ANHYDROUS] | 11 | 67 | 90 | inhibition in vivo at 5 µmol/kg (Rattus norvegicus [7]): 46%; inhibition in vivo at 15 µmol/kg (Rattus norvegicus [9]): 85% |
| 5 | CS[C@@H]1C[C@@H](C(=O)O)N(C(=O)[C@H](C)N[C@@H](CCc2ccccc2)C(=O)O)C1 | 29 | 69 | 77 |  |
| 17 | C[C@H](CS)C(=O)N1C[C@@H](Sc2ccc(F)cc2)C[C@H]1C(=O)O |  |  |  |  |
|  | O=C(O)[C@@H]1C[C@H](C2CCCCC2)CN1C(=O)CP(=O)(O)CCCCc1ccccc1 |  | 26 | 73 | inhibition [10]: 72%; T50 [2]: 7 nM; inhibition in vivo at 0.5 µmol/kg (Rattus norvegicus [6]): 84%; inhibition in vivo at 5 µmol/kg (Rattus norvegicus [7]): 13% |
| 16 | C[C@H](CS)C(=O)N1CC(=O)C[C@H]1C(=O)O |  |  |  |  |
| 5 | C[C@H](N[C@@H](CCc1ccccc1)C(=O)O)C(=O)N1C[C@@H](C2CCCCC2)C[C@H]1C(=O)O | 21 | 48 | 92 |  |
| 7.2 | COC1(OC)C[C@@H](C(=O)O)N(C(=O)[C@H](C)CS)C1 |  |  |  |  |
| 8.6 | C[C@H](CS)C(=O)N1C[C@@H](O)C[C@H]1C(=O)O |  |  |  |  |
|  | O=C(O)[C@@H]1C[C@H](Sc2ccccc2)CN1C(=O)CP(=O)(O)CCCCc1ccccc1 |  |  | 27 | T50 [2]: 20 nM; inhibition in vivo at 0.5 µmol/kg (Rattus norvegicus [6]): 34%; inhibition in vivo at 1.5 µmol/kg (Rattus norvegicus [11]): 65%; inhibition in vivo at 5 µmol/kg (Rattus norvegicus [12]): 88% |
|  | O=C(O)[C@@H]1C[C@H](Cc2ccccc2)CN1C(=O)CP(=O)(O)CCCCc1ccccc1 |  |  |  | T50 [2]: 10 nM |
| 5 | C[C@H](N[C@@H](CCc1ccccc1)C(=O)O)C(=O)N1C[C@@H](c2ccccc2)C[C@H]1C(=O)O |  |  |  |  |
| 97 | C[C@H](CS)C(=O)N1C[C@@H](Oc2ccccc2)C[C@H]1C(=O)O |  |  |  |  |
|  | CCOC(=O)[C@H](CCc1ccccc1)N[C@@H](C)C(=O)N1CCC[C@H]1C(=O)O |  |  |  | inhibition in vivo at 0.5 µmol/kg (Rattus norvegicus [13]): 50%; inhibition in vivo at 1.5 µmol/kg (Rattus norvegicus [14]): 84%; inhibition in vivo at 5 µmol/kg (Rattus norvegicus [7]): 83% |
| 2 | C[C@H]1C[C@@H](C(=O)O)N(C(=O)[C@H](C)CS)C1 |  |  |  |  |
| 46 | C[C@H](CS)C(=O)N1C[C@@H]([S+]([O-])c2ccccc2)C[C@H]1C(=O)O (stereo partly drawn) |  |  |  |  |
| 2 | C[C@H](N[C@@H](CCc1ccccc1)C(=O)O)C(=O)N1C[C@H](Sc2ccccc2)C[C@H]1C(=O)O | 57 | 94 |  |  |
